A word on the MIC: it is the lowest concentration found to suppress growth. A low value points to greater potency. Broadly, the LD50 is the dose expected to kill half of the subjects tested. The low end stands for a more toxic substance, the high end for a less toxic substance.

In data set [1] the test system is Bacillus cereus. Description: Antimicrobial activity against Bacillus cereus UW85 by macrodilution method. In kind it is functional. Put shortly: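 Tube macrodilution per NCCLS. Strain grown in Luria-Bertani medium, 37°C, shaking at 200 rpm, 16 h. Inoculum 5 × 10^5 cells/ml. DMSO stocks diluted 2-fold through the tubes, with a DMSO-matched control. MIC is the lowest concentration without visible growth in triplicate, occasionally checked as no detectable absorbance at 600 nm.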

The subject of the next data set is Enterococcus faecalis. Description: Antimicrobial activity against Enterococcus faecalis 1131 by macrodilution method. The class given is functional. Put shortly:
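Brain heart infusion medium, static, 37°C, 14 h. NCCLS macrodilution, starting inoculum 5 × 10^5 cells/ml. Compounds in DMSO were 2-fold serially diluted across the inoculated tubes, with a matched DMSO control. MIC is the lowest concentration with no visible growth in triplicate, sometimes verified as no detectable A600.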

For data set [2], the system named is Staphylococcus aureus. The data set can be described thus: Antimicrobial activity against Staphylococcus aureus FRI 361 by macrodilution method. In kind it is functional. Put shortly:
(§1)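 Static culture in Luria-Bertani medium, 37°C, 14 h. NCCLS macrodilution, inoculum 5 × 10^5 cells/ml. Compounds in DMSO were 2-fold serially diluted through the inoculated tubes, with a DMSO-matched control. MIC is the lowest concentration preventing visible growth in triplicate, periodically confirmed by lack of absorbance at 600 nm.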

For data set [3], the system named is Bacillus cereus. Description: Antimicrobial activity against Bacillus cereus. The class given is functional.
Data set [4] relates to Bacillus anthracis. Description: Antimicrobial activity against Bacillus anthracis Sterne 7702 by macrodilution method. In kind it is functional.
The subject of a further data set is Pseudomonas aeruginosa. The data set can be described thus: Antimicrobial activity against Pseudomonas aeruginosa K by macrodilution method. The class given is functional. Summed up: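 Grown in Luria-Bertani medium at 37°C, shaking at 200 rpm, 16 h. NCCLS macrodilution with 5 × 10^5 cells/ml inoculum. Compounds in DMSO formed a 2-fold tube dilution series, with a control at equal DMSO. MIC was read visually as the lowest growth-preventing concentration in triplicate, periodically confirmed by no detectable A600.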

Data set [5] relates to Staphylococcus aureus. The data set can be described thus: Antimicrobial activity against Staphylococcus aureus FRI 100 by macrodilution method. The class given is functional. Put shortly:
as §1

Another data set has as its system Caulobacter vibrioides. The data set can be described thus: Antimicrobial activity against Caulobacter crescentus CB15N by macrodilution method. In kind it is functional. Put shortly: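 Peptone-yeast extract medium, 30°C, shaking at 200 rpm, 22 h. NCCLS macrodilution from 5 × 10^5 cells/ml. Compounds in DMSO given as a 2-fold tube series, with a control at the highest DMSO level. Endpoint is the lowest concentration preventing growth in triplicate by eye, periodically confirmed by absence of A600.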

For the next data set, the system named is Escherichia coli. The data set can be described thus: Antimicrobial activity against Escherichia coli MC1000 by macrodilution method. In kind it is functional. Summed up:
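Luria-Bertani medium, 30°C, shaking at 200 rpm, 14 h. Macrodilution per NCCLS aerobic criteria, with inoculum 5 × 10^5 cells/ml. DMSO-dissolved compounds were diluted 2-fold through the tubes, with a DMSO control. MIC is the lowest concentration preventing visible growth in triplicate, confirmed periodically by no absorbance at 600 nm.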

Data set [6] can be described thus: Toxicity in po dosed male Sherman rat. In kind it is organism-based. The note with it: in vivo.
Data set [7] is described as follows: Toxicity in po dosed female Sherman rat. In kind it is organism-based. The note with it: in vivo.
Data set [8] concerns Bacillus anthracis. The data set can be described thus: Antimicrobial activity against Bacillus anthracis by Etest. The class given is functional.

Converted amounts (≈) assume the structure as drawn.

On to `Oc1ccc(Cl)cc1Cc1cc(Cl)cc(Cc2cc(Cl)ccc2O)c1O`, for which the MIC was determined as 0.3 µM (≈ 0.123 µg/mL) in the data set on Bacillus cereus [1]; 1.3 µM (≈ 0.533 µg/mL) against Enterococcus faecalis; 0.6 µM (≈ 0.246 µg/mL) in the data set with Staphylococcus aureus [2]; 0.3 µM (≈ 0.123 µg/mL) in the data set on Bacillus cereus [3]; 0.3 µM (≈ 0.123 µg/mL) against Bacillus anthracis [4]; 40 µM (≈ 16.4 µg/mL) with Pseudomonas aeruginosa. In addition, the MIC turned out to be 0.08 µM (≈ 0.0328 µg/mL) with Staphylococcus aureus [5], 2.5 µM (≈ 1.02 µg/mL) in the data set with Caulobacter vibrioides and 5 µM (≈ 2.05 µg/mL) in the data set on Escherichia coli.

In the case of `Oc1ccc(Cl)cc1Cc1cc(Cl)cc(Cc2cc(Cl)cc(Cc3cc(Cl)cc(Cc4cc(Cl)ccc4O)c3O)c2O)c1O`, the MIC against Bacillus cereus [1] is 0.3 µM (≈ 0.207 µg/mL); against Enterococcus faecalis it was 0.6 µM (≈ 0.415 µg/mL); in the data set with Staphylococcus aureus [2], 5 µM (≈ 3.45 µg/mL); in the data set with Bacillus anthracis [4], 1.3 µM (≈ 0.898 µg/mL); in the data set on Pseudomonas aeruginosa, over 80 µM; in the data set with Staphylococcus aureus [5], 5 µM (≈ 3.45 µg/mL). Also, the MIC is 5 µM (≈ 3.45 µg/mL) with Caulobacter vibrioides and over 80 µM in the data set with Escherichia coli.

On to `Oc1ccc(Cl)cc1Cc1cc(Cl)cc(Cc2cc(Cl)cc(Cc3cc(Cl)ccc3O)c2O)c1O`, for which the MIC against Bacillus cereus [1] is 0.08 µM (≈ 0.044 µg/mL); against Enterococcus faecalis, 0.3 µM (≈ 0.165 µg/mL); against Staphylococcus aureus [2], 0.3 µM (≈ 0.165 µg/mL); with Bacillus anthracis [4], 0.16 µM (≈ 0.088 µg/mL); against Pseudomonas aeruginosa, over 80 µM; against Staphylococcus aureus [5] it was 0.16 µM (≈ 0.088 µg/mL). The MIC in the data set on Caulobacter vibrioides was 0.3 µM (≈ 0.165 µg/mL); in the data set with Escherichia coli, over 80 µM.

`Oc1ccc(Cl)cc1Cc1cc(Cl)ccc1O` [DICHLOROPHEN]: the MIC was 10 µM (≈ 2.69 µg/mL) in the data set with Bacillus cereus [1]; 80 µM (≈ 21.5 µg/mL) with Enterococcus faecalis; 20 µM (≈ 5.38 µg/mL) in the data set with Staphylococcus aureus [2]; 5 µM (≈ 1.35 µg/mL) with Bacillus anthracis [4]; over 320 µM against Pseudomonas aeruginosa; 20 µM (≈ 5.38 µg/mL) against Staphylococcus aureus [5]. Further, the MIC was found to be 20 µM (≈ 5.38 µg/mL) in the data set with Caulobacter vibrioides and 160 µM (≈ 43.1 µg/mL) with Escherichia coli. In addition, the figures for the LD50 in data set [6] and in data set [7] were 1510 mg/kg and 1680 mg/kg, respectively.

In turn, `CC1(C)S[C@@H]2[C@H](NC(=O)Cc3ccccc3)C(=O)N2[C@H]1C(=O)O` [PENICILLIN G] yielded an MIC with Bacillus anthracis [8] of 0.02 µM (≈ 0.00669 µg/mL).

Consider `CN(C)[C@@H]1C(O)=C(C(N)=O)C(=O)[C@@]2(O)C(O)=C3C(=O)c4c(O)cccc4[C@@](C)(O)[C@H]3C[C@@H]12` [TETRACYCLINE], for which the MIC against Bacillus anthracis [8] is 0.07 µM (≈ 0.0311 µg/mL).
